Data set [1] has as its target T1, Low molecular weight phosphotyrosine protein phosphatase (Homo sapiens, UniProt P24666).
T1 sequence (P24666 whole entry): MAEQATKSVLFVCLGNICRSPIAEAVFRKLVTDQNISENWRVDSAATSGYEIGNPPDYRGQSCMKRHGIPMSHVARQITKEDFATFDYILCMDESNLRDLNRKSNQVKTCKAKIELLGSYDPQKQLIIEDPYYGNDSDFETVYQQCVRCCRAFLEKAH
As to the kind of experiment: Inhibition of recombinant human LMPTP-A using OMFP or pNPP as substrate by fluorescence assay. Put shortly: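 Recombinant human LMPTP-A in 50 mM Bis-Tris pH 6.0, 1 mM DTT, 0.01% Triton X-100, 37°C. With OMFP, fluorescence followed continuously (ex 485/em 525 nm). With pNPP, reaction stopped with 2 volumes 1 M NaOH and absorbance read at 405 nm. IC50 from inhibitor concentration vs % enzyme activity plots; n=4 unless otherwise noted.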

In data set [2] the test system is Mus musculus. As to the kind of experiment: Reversal of high fat diet induced diabetes in B6 mouse assessed as increase in insulin-stimulated AKT Thr308 phosphorylation in liver at 30 mg/kg/day, po administered for 2 weeks by Western blotting analysis. It counts as functional, organism-based. Summed up: (§1)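 Male C57BL/6 littermates fed 60 kcal% fat chow for 3 months from 1-2 months of age; DIO mice ≥35 g given HFD containing 0.03% w/w compound (about 30 mg/kg/day) or HFD alone for 2 weeks. HFD n=8; treated n=9.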

Data set [3] deals with T2, Low molecular weight phosphotyrosine protein phosphatase (Homo sapiens) (UniProt P24666).
T2 sequence (whole entry): T1 sequence (P24666 whole entry)
Briefly: Inhibition of LMPTP in human HepG2 cells assessed as increase in insulin-stimulated AKT Thr308 phosphorylation at 500 nM preincubated overnight followed by insulin stimulation for 5 mins by Western blotting analysis. It counts as cell-based. Put shortly: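 HepG2 cells grown in EMEM with 10% FBS plus penicillin/streptomycin. Serum-starved (0.1% FBS) overnight with DMSO or 500 nM compound, then stimulated with 10 nM bovine insulin for 5 min at 37°C with compound still present. Lysates probed by Western blot for pAKT Thr308, normalized to total AKT or GAPDH. 8 independent experiments.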

The nature of data set [4]: Microsomal stability in mouse liver microsomes assessed as parent compound remaining measured after 1 hr. It counts as ADME, Microsome. Conditions: read-out: Stabilty.
Data set [5] has as its system Mus musculus. Briefly: Reversal of high fat diet induced diabetes in B6 mouse assessed as decrease in fasting insulin levels at 30 mg/kg/day, po administered for 2 weeks by ELISA. It counts as functional, organism-based. Put shortly:
as §1
On the technique in general: An ELISA detects its analyte on a solid surface through an enzyme-linked reagent.

A short description of data set [6]: Oral bioavailability in C57BL/6 mouse at 10 mg/kg measured upto 24 hrs by LC-MS/MS analysis. Type of data set: ADME, organism-based. Conditions: in vivo.
Data set [7] has as its system Mus musculus. As to the kind of experiment: Reversal of high fat diet induced diabetes in B6 mouse assessed as increase in insulin-stimulated IR tyrosine phosphorylation in liver at 30 mg/kg/day, po administered for 2 weeks by ELISA. Type of data set: functional, organism-based. Summed up: as §1
A short description of data set [8]: Plasma protein binding in mouse. It counts as ADME, cell-free.
Data set [9] in a line: Volume of distribution in C57BL/6 mouse at 2 mg/kg, iv measured upto 24 hrs by LC-MS/MS analysis. Type of data set: ADME, organism-based. Conditions: in vivo.
Data set [10] relates to Mus musculus. Briefly: Reversal of high fat diet induced diabetes in B6 mouse assessed as improved glucose tolerance at 30 mg/kg/day, po administered for 2 weeks followed by 13 hrs fasting and measured by IPGTT. Type of data set: functional, organism-based. Summed up: as §1
Data set [11] can be described thus: Microsomal stability in human liver microsomes assessed as parent compound remaining measured after 1 hr. It counts as ADME, Microsome. Particulars: read-out: Stabilty. In general terms: Microsomes from liver hold many membrane-bound enzymes, among them those of drug oxidation.
Data set [12] can be described thus: AUC in C57BL/6 mouse at 10 mg/kg, po measured upto 24 hrs by LC-MS/MS analysis. Type of data set: ADME, organism-based. More on the design: route oral, dose 10 mg/kg, time <=24. Particulars: in vivo.
Data set [13] is described as follows: Cmax in C57BL/6 mouse at 10 mg/kg, po measured upto 24 hrs by LC-MS/MS analysis. On the set-up: route oral, dose 10 mg/kg, time <=24. It counts as ADME, organism-based. Conditions: in vivo.
Data set [14] is described as follows: Half life in C57BL/6 mouse at 10 mg/kg, po measured upto 24 hrs by LC-MS/MS analysis. Type of data set: ADME, organism-based. Conditions: in vivo.
Data set [15] in a line: Plasma protein binding in human. Type of data set: ADME, cell-free.
In data set [16] the target is T2, Low molecular weight phosphotyrosine protein phosphatase (Homo sapiens). Briefly: Uncompetitive inhibition of recombinant human LMPTP-A using OMFP as substrate by Lineweaver-Burk plot analysis. Put shortly:
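Recombinant human LMPTP-A at 20 nM acting on increasing OMFP concentrations with increasing inhibitor concentrations. Buffer was 50 mM Bis-Tris pH 6.0, 1 mM DTT, 0.01% Triton X-100 at 37°C. Fluorescence read continuously (ex 485/em 525 nm). Rates fitted to Michaelis-Menten and mixed-model inhibition equations and shown as Lineweaver-Burk plots. 3 independent experiments in triplicate.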

Calls of active or inactive are those of the source. The rule behind the calls is not given here.

In general, IC50 refers to the point on the concentration scale where inhibition reaches its midpoint. In general, Vd refers to the apparent volume that relates the amount in the body to the concentration in plasma or blood. Lower therefore signals confinement near the circulation. By AUC is commonly meant the area under the concentration-time curve, a measure of exposure. Higher therefore signals more exposure. By Cmax is commonly meant the maximum level reached in the sampled fluid or tissue.

Consider `Nc1ncn(Cc2ccc(Cl)cc2Cl)c2ncnc1-2`, for which, in data set [1], the concentration for half-maximal inhibition (IC50) turned out to be 1020 nM.
`Nc1ncn(Cc2c(Cl)cncc2Cl)c2ncnc1-2`: the result in the data set with Mus musculus [2], with Mus musculus [5], with Mus musculus [7] and in the data set on Mus musculus [10] was Active. The IC50 in [1] came to 83 nM. In addition, in [3], the inhibition result was “Active”. Moreover, the remaining at 1 h in [4] and in data set [11] was > 90% in each case. Moreover, in data set [6], the F was determined as 100%. The values for the PPB in [8] and in data set [15] were 89% and 88%, respectively. This compound also showed a volume of distribution (Vd) in data set [9] of 0.81 L/kg. The same compound showed an AUC in data set [12] of 9501 ng·h/mL. Also, the maximum concentration (Cmax) in data set [13] stood at 8220 ng/mL. The compound further registered a t1/2 in data set [14] of 0.71 h.
For `Cc1ccccc1-c1nc2c(N)ncn(Cc3c(Cl)cccc3Cl)c-2n1`, in [1], the half-inhibitory concentration (IC50) came out at 20 nM. The F in data set [6] was 19%. In addition, in data set [16], the inhibition result is “Active”. In data set [9], this compound had a volume of distribution (Vd) of 2.75 L/kg. This compound registered an exposure (AUC) in data set [12] of 312 ng·h/mL. Further, the Cmax in data set [13] was determined as 134 ng/mL. In [14], this compound yielded a t1/2 of 1.35 h.
With `Nc1ncn(Cc2c(Cl)cccc2Cl)c2nc(-c3ccccc3)nc1-2`, the IC50 in data set [1] is 104 nM.
On the same count and under the same terms, then `Nc1ncn(Cc2c(Cl)cccc2Cl)c2nc(Cl)nc1-2`, with 27800 nM.
`Nc1ncn(Cc2c(Cl)cccc2Cl)c2ncnc1-2`: the IC50 in data set [1] turned out to be 239 nM. This compound registered a F in [6] of 66%. In [9], this compound had a distribution volume (Vd) of 3.01 L/kg. Besides, the area under the curve (AUC) in data set [12] came to 18544 ng·h/mL. In addition, in data set [13], the Cmax is 5018 ng/mL. The compound also had a t1/2 in data set [14] of 4.71 h.
As for `Nc1ncn(Cc2c(Cl)cccc2Cl)c2nc(-c3ccc(F)cc3)nc1-2`, the IC50 in data set [1] amounted to 117 nM.
Same read-out and setting: the same measure for `Nc1ncn(Cc2c(Cl)cccc2Cl)c2nc(Br)nc1-2`: 17600 nM.
Same read-out and setting: then `Nc1ncn(Cc2c(Cl)cccc2Cl)c2nc(-c3ccc(Cl)cc3)nc1-2`, with 288 nM; and `Cc1ccc(-c2nc3c(N)ncn(Cc4c(Cl)cccc4Cl)c-3n2)cc1`, with 119 nM; and `Nc1ncn(Cc2ccccc2Cl)c2ncnc1-2`, with 1930 nM.
Still for that read-out and setting: the same measure for `Cc1cccc(-c2nc3c(N)ncn(Cc4c(Cl)cccc4Cl)c-3n2)c1`: 87 nM; for `Nc1ncn(Cc2c(Cl)cccc2Cl)c2nc(-c3cccc(Cl)c3)nc1-2`: 380 nM.
As to `Nc1ncn(Cc2c(Cl)cccc2Cl)c2nc(-c3ccccc3Cl)nc1-2`, in data set [1], the IC50 is 171 nM.
`Cc1ccccc1-c1nc2c(N)ncn(Cc3c(Cl)cncc3Cl)c-2n1`: the IC50 in data set [1] was found to be 6 nM. In addition, in [6], the F was found to be 3%. Further, the distribution volume (Vd) in [9] turned out to be 4.04 L/kg. Besides, the area under the curve (AUC) in data set [12] was determined as 38 ng·h/mL. In data set [13], this compound returned a maximum concentration (Cmax) of 17 ng/mL. The compound also gave a t1/2 in data set [14] of 1.55 h.
As for `Nc1ncn(Cc2cccc(Cl)c2)c2ncnc1-2`, the IC50 in data set [1] was 18500 nM.
On the same count and under the same terms, then `Nc1ncn(Cc2ccccc2)c2ncnc1-2` [3-BENZYLADENINE], with 13600 nM; and `Nc1ncn(Cc2c(Cl)cccc2Cl)c2nc(-c3cccc(F)c3)nc1-2`, with 239 nM; and `N#Cc1ccccc1-c1nc2c(N)ncn(Cc3c(Cl)cccc3Cl)c-2n1`, with 245 nM.
The same measure, in the same setting: then `Nc1ncn(Cc2c(Cl)cccc2Cl)c2nc(-c3ccccc3F)nc1-2`, with 147 nM; and `Nc1ncn(Cc2ccc(Cl)cc2)c2ncnc1-2`, with 19400 nM; and `COc1ccccc1-c1nc2c(N)ncn(Cc3c(Cl)cccc3Cl)c-2n1`, with 106 nM.
The same measure, in the same setting: then `Cc1cccc(C)c1Cn1cnc(N)c2ncnc1-2`, with 3430 nM.
For the compound `Cc1nc2c(N)ncn(Cc3c(Cl)cccc3Cl)c-2n1`, the IC50 in [1] turned out to be 306 nM.

These data come from ChEMBL document CHEMBL4837200, “Discovery of Orally Bioavailable Purine-Based Inhibitors of the Low-Molecular-Weight Protein Tyrosine Phosphatase” (J Med Chem, 2021).
